Published values pooled from the literature.
Protocols differ between the studies behind these lines.
Target: Ephrin type-B receptor 4 (EPHB4, Homo sapiens, UniProt P54760)
Sequence (P54760 1-987, as in one of the studies): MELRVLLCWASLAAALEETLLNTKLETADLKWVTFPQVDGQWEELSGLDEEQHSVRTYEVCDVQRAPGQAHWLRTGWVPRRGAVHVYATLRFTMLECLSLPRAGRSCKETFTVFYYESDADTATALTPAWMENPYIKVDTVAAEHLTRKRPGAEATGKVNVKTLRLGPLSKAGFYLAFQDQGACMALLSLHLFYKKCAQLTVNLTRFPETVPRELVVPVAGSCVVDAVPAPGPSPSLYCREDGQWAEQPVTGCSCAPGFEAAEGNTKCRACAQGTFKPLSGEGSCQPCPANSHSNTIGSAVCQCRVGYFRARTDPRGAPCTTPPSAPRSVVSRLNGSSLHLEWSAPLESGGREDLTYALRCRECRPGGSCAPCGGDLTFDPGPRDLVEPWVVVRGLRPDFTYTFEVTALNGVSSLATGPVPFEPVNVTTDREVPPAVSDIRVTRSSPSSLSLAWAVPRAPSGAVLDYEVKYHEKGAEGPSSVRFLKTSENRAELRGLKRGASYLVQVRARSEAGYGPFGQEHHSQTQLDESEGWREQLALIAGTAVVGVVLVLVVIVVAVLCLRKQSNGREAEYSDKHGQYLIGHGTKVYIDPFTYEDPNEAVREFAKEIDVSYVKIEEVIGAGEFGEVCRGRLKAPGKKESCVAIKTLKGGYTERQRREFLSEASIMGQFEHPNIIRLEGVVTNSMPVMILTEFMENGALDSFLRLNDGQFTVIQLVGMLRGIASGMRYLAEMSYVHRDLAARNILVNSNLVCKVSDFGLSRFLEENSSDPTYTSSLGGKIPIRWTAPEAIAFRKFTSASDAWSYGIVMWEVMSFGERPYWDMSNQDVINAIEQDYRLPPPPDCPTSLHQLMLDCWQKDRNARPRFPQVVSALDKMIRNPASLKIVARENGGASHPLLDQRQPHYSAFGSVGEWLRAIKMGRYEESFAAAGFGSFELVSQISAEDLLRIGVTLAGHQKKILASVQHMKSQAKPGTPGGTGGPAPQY

Nc1cnc(N2CCc3cc(S(=O)(=O)Nc4c(F)cc(Cl)cc4F)cc(N4CCCC4=O)c32)nc1
remaining binding (cell-free assay, competition with immobilised ligand; 1 µM): 100%

O=C(Nc1cnn(-c2csc(C(=O)NC3COC3)c2)c1)Nc1c(F)cccc1Cl
remaining activity (enzyme activity, inhibitor; 5 µM): 98.1%

CC/C(=N\NC(=O)NCc1cccc(O)c1)c1ccc(O)c(C)c1O
inhibition (enzyme activity, inhibitor; 0.1 µM): 0.2%

O=C1Nc2ccc(Cl)cc2C1=Cc1cc(Cl)c(O)c(Cl)c1
remaining signal (cell-free assay; 0.5 µM): 100%

COc1cc(Cl)c(C(=O)N[C@@H](CN[C@H]2CC[C@@H](N)CC2)Cc2ccc(C#N)cc2)cc1-c1ccc(CN[C@H](C)c2ccc(C)cc2)o1
remaining activity (enzyme activity, inhibitor; 1 µM): 91%

CN(C)CC#Cc1ccc(OCCCc2sc(N3CCc4cccc(C(=O)Nc5nc6ccccc6s5)c4C3)nc2C(=O)O)c(F)c1
remaining binding (cell-free assay, competition with immobilised ligand; 1 µM): 100%

c1ccc(CNc2nc(N3CCOc4ccccc43)nc3c2CCCC3)cc1
inhibition (target engagement in cells, inhibitor, chemoproteomics; 20 mM): -4%

FC(F)c1nc2ccccc2n1-c1nc(N2CCOCC2)nc(N2CCOCC2)n1
remaining activity (enzyme activity, inhibitor; 10 µM): 105%

CS(=O)(=O)N1CCCC(NC(=O)[C@H](CCC2CCCCC2)NC(=O)c2ccc(CNc3ncnc4c3nnn4-c3ccccc3)cc2)C1 (some centres unmarked)
remaining binding (cell-free assay, competition with immobilised ligand; 0.1 µM): 96%

N#CCCc1ccc2c(c1)-c1[nH]c3ccc([N+](=O)[O-])cc3c1CC(=O)N2
remaining signal (cell-free assay; 0.5 µM): 82.2%

CNCc1ccc(-c2cc(-c3nc(-c4ccc(S(=O)(=O)C(C)C)cc4)cnc3N)on2)cc1
inhibition (enzyme activity, inhibitor; 0.4 µM): 0%

COc1cc2c(Nc3ccc(Br)cc3F)ncnc2cc1OCC1CCN(C)CC1
remaining signal (cell-free assay; 0.5 µM): 13%

CC(C)(C)c1nc(-c2cccc(NS(=O)(=O)c3c(F)cccc3F)c2F)c(-c2ccnc(N)n2)s1
remaining activity (enzyme activity, inhibitor, radiometric; 1 µM): 97%

Nc1ncnc2occ(-c3ccc(NC(=O)Nc4cc(C(F)(F)F)ccc4F)cc3)c12
remaining signal (cell-free assay; 20 µM): 0%

N#Cc1ccc(Nc2ccc3[nH]c(=O)[nH]c3c2)c(Cl)c1
remaining binding (cell-free assay, competition with immobilised ligand; 1 µM): 98%

COc1cc(Nc2cnc(C#N)c(O[C@H](C)CN(C)C)n2)ncc1-c1cnn(C)c1
remaining activity (enzyme activity, inhibitor, radiometric; 10 µM): 88%

Cc1cc(NC(=O)c2cccc(S(F)(F)(F)(F)F)c2)cc(-n2ccn3nc(-c4cccnc4)cc23)c1
remaining binding (cell-free assay, competition with immobilised ligand; 1 µM): 100%

CNC(=O)c1cc2c(Oc3ccc(NC(=O)C4(C(=O)Nc5ccc(F)cc5)CC4)cc3)ccnc2cc1OC
inhibition (enzyme activity, inhibitor, radiometric; 1 µM): 83%

O=C(NCc1ncc(C(F)(F)F)cc1Cl)c1ccc2c(c1)C1(CCS(=O)(=O)CC1)[C@H](C1CC1)N2S(=O)(=O)c1ccc(F)cc1
remaining binding (cell-free assay, competition with immobilised ligand; 1 µM): 100%

CCCOc1ccc(OC)c(F)c1C(=O)c1ccc(C(=O)N[C@@H]2CNC[C@H]2NC(=O)c2ccc3[nH]ncc3c2)cc1
remaining activity (enzyme activity, inhibitor; 10 µM): 79%
